Test results taken from ChEMBL document CHEMBL1124184, “Dopamine autoreceptor agonists as potential antipsychotics. 1. (Aminoalkoxy)anilines” (J Med Chem, 1988).
Activity calls are given as the source filed them. No cut-off for these calls is given here.

What was measured:
Rattus norvegicus [1] = test: Reversal of 6-OHDA-induced depression in rats, after sc injection after dosing for a period of 30 min; format: functional; details: 0.5 h
Outline: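 Rats pretreated at least one month earlier with 6-OHDA (200 μg icv) plus pargyline (50 mg/kg ip) and desmethylimipramine (25 mg/kg ip), giving about 90% brain DA depletion checked in representative animals. Test drug given sc; locomotor activity recorded for 30 min starting immediately after dosing.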

Rattus norvegicus [2] = test: Inhibition of locomotor activity in rats after peroral administration of the compound.; format: functional; details: po
Rattus norvegicus [3] = test: Inhibition of locomotor activity in rats, after sc injection after dosing for a period of 30 min; format: functional; details: 0.5 h
Rattus norvegicus [4] = test: Reversal of reserpine induced depression in rats, after sc injection after dosing for a period of 30 min; format: functional; details: 0.5 h
Outline: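 Normal rats given reserpine 5 mg/kg 24 h before testing, then test drug sc. Locomotor activity recorded for 30 min starting immediately after dosing. Locomotor stimulation read as reversal of reserpine-induced depression.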

Rattus norvegicus [5] = test: Inhibition of accumulation of DOPA in rat striatum, after intraperitoneal administration.; format: functional; details: ip
Outline: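 Rats dosed ip 1 h before sacrifice; GBL (750 mg/kg ip) and NSD 1015 (100 mg/kg ip) given 30 and 25 min before sacrifice. Striatal DOPA measured by HPLC with electrochemical detection. ED50 is the dose giving half-maximal decrease in DOPA formation, from three to five dose levels with four to five rats per group.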

Rattus norvegicus [6] = test: Inhibition of dopamine neuronal firing in the anesthetized rats after ip administration at a dose 2.5 mg/kg; format: functional; details: route intraperitoneal
Outline: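 Zona compacta DA cells of substantia nigra recorded extracellularly in chloral-anesthetized rats, identified by waveform and firing pattern, with recording sites confirmed histologically. Drug given at 2.5 mg/kg ip via an indwelling catheter. Baseline was the mean rate over the 2 min before injection. Effect was the mean over the 1-min period of maximal inhibition.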

Monkey [7] = test: Effect on Inhibition of Sidman avoidance in squirrel monkeys when administered orally; format: functional; details: in Saimiri, po
Outline: (§1)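 Sidman avoidance in mature squirrel monkeys; oral dosing at three doses, four animals per dose; ED50 with SEM derived from the dose-response.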

Monkey [8] = test: Effect on Inhibition of Sidman avoidance in squirrel monkeys was determined; format: functional; details: in Saimiri; outline: as §1
Monkey [9] = test: Effect on EPS liability in squirrel monkeys sensitized to haloperidol at 2.5 mg/kg; A=Active; format: functional, organism-based; design: dose 2.5 mg/kg; details: Cercopithecidae

For `C1=C(c2ccccc2)CCN(CCCCc2c[nH]c3ccccc23)C1`, the ED50 (Rattus norvegicus [1]) was 0.4 mg/kg, the ED50 (Rattus norvegicus [2]) was 4.8 mg/kg and the ED50 (Rattus norvegicus [3]) was 0.64 mg/kg. For the same molecule, the ED50 (Rattus norvegicus [4]) was over 30 mg/kg, the ED50 (Rattus norvegicus [5]) was 2.2 mg/kg and the inhibition in vivo at 2.5 mg/kg (Rattus norvegicus [6]) was 100%.

Molecule `Nc1cccc(OCCCN2CCN(c3ccccc3)CC2)c1` has an ED50 (Rattus norvegicus [1]) of over 30 mg/kg, an ED50 (Monkey [7]) of 8.5 mg/kg and an ED50 (Rattus norvegicus [2]) of 10.3 mg/kg. For the same molecule, the ED50 (Rattus norvegicus [3]) was 1.8 mg/kg, the ED50 (Rattus norvegicus [4]) was over 30 mg/kg and the ED50 (Rattus norvegicus [5]) was 12 mg/kg. It also gave an inhibition in vivo at 2.5 mg/kg (Rattus norvegicus [6]) of 85%.

`CN1CCc2cccc3c2[C@H]1Cc1ccc(O)c(O)c1-3` [APOMORPHINE] showed an ED50 (Rattus norvegicus [1]) of 0.006 mg/kg, an ED50 (Rattus norvegicus [2]) of over 30 mg/kg and an ED50 (Rattus norvegicus [3]) of 0.021 mg/kg. The ED50 (Rattus norvegicus [4]) was 0.096 mg/kg, the ED50 (Rattus norvegicus [5]) was 0.3 mg/kg and the inhibition in vivo at 2.5 mg/kg (Rattus norvegicus [6]) was 100%.

With `Nc1cccc(OCCCN2CCN(c3ccccn3)CC2)c1` the ED50 (Rattus norvegicus [2]) was 9.2 mg/kg and the inhibition in vivo at 2.5 mg/kg (Rattus norvegicus [6]) was 46%.

In the case of `CSc1ccc2c(c1)N(CCC1CCCCN1C)c1ccccc1S2` (stereo not given) [THIORIDAZINE], the ED50 (Monkey [8]) is reported as 3.9 mg/kg and the EPS (Monkey [9]) is reported as “Active”.

`CNc1cccc(OCCCN2CCN(c3ccccc3)CC2)c1` gave an ED50 (Rattus norvegicus [2]) of 9.4 mg/kg and an inhibition in vivo at 2.5 mg/kg (Rattus norvegicus [6]) of 7%.

With `CCCN1CCC[C@H](c2cccc(O)c2)C1` the ED50 (Rattus norvegicus [1]) was 0.6 mg/kg, the ED50 (Rattus norvegicus [2]) was over 30 mg/kg and the ED50 (Rattus norvegicus [3]) was 8.8 mg/kg. The ED50 (Rattus norvegicus [5]) was 7.2 mg/kg and the inhibition in vivo at 2.5 mg/kg (Rattus norvegicus [6]) was 100%.

With `CCCN(CCCOc1cccc(N)c1)CCc1ccccc1` the ED50 (Rattus norvegicus [2]) was over 30 mg/kg and the inhibition in vivo at 2.5 mg/kg (Rattus norvegicus [6]) was 8%.

Molecule `CN(C)c1cccc(OCCCN2CCN(c3ccccc3)CC2)c1` has an ED50 (Rattus norvegicus [2]) of 9.2 mg/kg and an inhibition in vivo at 2.5 mg/kg (Rattus norvegicus [6]) of 21%.

Work on `Nc1cccc(OCCCN2CC=C(c3ccccc3)CC2)c1` yielded an ED50 (Rattus norvegicus [1]) of 0.13 mg/kg, an ED50 (Rattus norvegicus [2]) of 12.1 mg/kg and an ED50 (Rattus norvegicus [3]) of 0.35 mg/kg. For the same molecule, the ED50 (Rattus norvegicus [4]) was over 30 mg/kg, the ED50 (Rattus norvegicus [5]) was 7 mg/kg and the inhibition in vivo at 2.5 mg/kg (Rattus norvegicus [6]) was 89%.
